In ChEMBL document CHEMBL5661979, “Pharmacological inhibition of BMK1 suppresses tumor growth through promyelocytic leukemia protein” (Cancer Cell, 2010) one finds IC50 and inhibition data, which are given here for one compound.

pIC50: −log10 of the molar value. Where only a bound is given, the exact number is not on record here.

As usually defined, the pIC50 is the IC50 on a negative log10 scale, so that one unit is a factor of ten. The inhibition is the change of the read-out against control, counted positive when it falls.

Holding throughout (type): subcellular
Assay [1] has as its target Calcium/calmodulin-dependent protein kinase type 1D (Homo sapiens, UniProt Q8IU85). Nature of the assay: Inhibition of CAMK1d in human HeLa cells lysate pre incubated for 15 mins followed by ATP acyl phosphate probe addition and measured after 10 mins by LC-MS/MS analysis. The method, boiled down:
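KiNativ-type profiling in HeLa lysate (5 mg/mL total protein). Lysate preincubated 15 min with inhibitor at 50, 10, 2, 0.8 or 0 μM, then ATP or ADP acylphosphate probe added (5 μM final) for 10 min. Reaction stopped with urea and analysed by targeted MS, using up to four fragment ions per kinase peptide-probe conjugate. % inhibition calculated against untreated lysate. Duplicate reactions.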

In assay [2] the target is Phosphorylase b kinase gamma catalytic chain, liver/testis isoform (Homo sapiens, UniProt P15735). Nature of the assay: Inhibition of PHKg2 in human HeLa cells lysate pre incubated for 15 mins followed by ATP acyl phosphate probe addition and measured after 10 mins by LC-MS/MS analysis.
Chain of Phosphorylase b kinase gamma catalytic chain, liver/testis isoform (P15735 whole entry, canonical isoform): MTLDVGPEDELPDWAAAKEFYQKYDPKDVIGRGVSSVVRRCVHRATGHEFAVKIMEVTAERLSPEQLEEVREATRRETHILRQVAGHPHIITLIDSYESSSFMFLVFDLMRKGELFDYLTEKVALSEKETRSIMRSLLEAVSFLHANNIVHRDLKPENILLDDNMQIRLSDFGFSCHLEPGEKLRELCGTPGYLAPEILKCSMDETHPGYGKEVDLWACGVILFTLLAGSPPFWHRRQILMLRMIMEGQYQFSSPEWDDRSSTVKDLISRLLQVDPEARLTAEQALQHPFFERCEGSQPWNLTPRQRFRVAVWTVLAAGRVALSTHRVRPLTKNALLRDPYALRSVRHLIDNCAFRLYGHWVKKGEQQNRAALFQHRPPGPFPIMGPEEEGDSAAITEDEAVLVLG
Assay [3] deals with Cyclin-dependent kinase 13 (Homo sapiens, UniProt Q14004). In words: Inhibition of CHED in human HeLa cells lysate pre incubated for 15 mins followed by ADP acyl phosphate probe addition and measured after 10 mins by LC-MS/MS analysis. An outline of the steps:
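KiNativ profiling in HeLa lysate (5 mg/mL total protein). Lysate incubated 15 min with inhibitor at 50, 10, 2, 0.8 or 0 μM. ATP or ADP acylphosphate probe then added (5 μM final) and reacted 10 min. Reaction stopped with urea and analysed by targeted MS, using up to four fragment ions per kinase peptide-probe conjugate. % inhibition taken against untreated lysate. Run in duplicate.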

The target in assay [4] is Dual specificity mitogen-activated protein kinase kinase 5 (Homo sapiens, UniProt Q13163). In words: Inhibition of MAP2K5 in human HeLa cells lysate pre incubated for 15 mins followed by ADP acyl phosphate probe addition and measured after 10 mins by LC-MS/MS analysis.
Assay [5] addresses Ribosomal protein S6 kinase alpha-5 (Homo sapiens, UniProt O75582). In words: Inhibition of MSK1 domain 1 in human HeLa cells lysate at 10 uM pre incubated for 15 mins followed by ADP acyl phosphate probe addition and measured after 10 mins by LC-MS/MS analysis relative to control. The settings on record: time 25.0 min.
Assay [6] addresses Glycogen synthase kinase-3 beta (Homo sapiens, UniProt P49841). Nature of the assay: Inhibition of GSK3B isoform 2 in human HeLa cells lysate at 2 uM pre incubated for 15 mins followed by ADP acyl phosphate probe addition and measured after 10 mins by LC-MS/MS analysis relative to control. The settings on record: time 25.0 min.
Assay [7] has as its target RPS6KA1/RPS6KA2/RPS6KA3 (Homo sapiens, UniProt P51812+Q15349+Q15418). In words: Inhibition of RSK1/2/3 in human HeLa cells lysate at 2 uM pre incubated for 15 mins followed by ADP acyl phosphate probe addition and measured after 10 mins by LC-MS/MS analysis relative to control. The settings on record: time 25.0 min.
For assay [8], the target named is T1, Mitogen-activated protein kinase kinase kinase 7 (Homo sapiens) (UniProt O43318).
T1 sequence (whole entry): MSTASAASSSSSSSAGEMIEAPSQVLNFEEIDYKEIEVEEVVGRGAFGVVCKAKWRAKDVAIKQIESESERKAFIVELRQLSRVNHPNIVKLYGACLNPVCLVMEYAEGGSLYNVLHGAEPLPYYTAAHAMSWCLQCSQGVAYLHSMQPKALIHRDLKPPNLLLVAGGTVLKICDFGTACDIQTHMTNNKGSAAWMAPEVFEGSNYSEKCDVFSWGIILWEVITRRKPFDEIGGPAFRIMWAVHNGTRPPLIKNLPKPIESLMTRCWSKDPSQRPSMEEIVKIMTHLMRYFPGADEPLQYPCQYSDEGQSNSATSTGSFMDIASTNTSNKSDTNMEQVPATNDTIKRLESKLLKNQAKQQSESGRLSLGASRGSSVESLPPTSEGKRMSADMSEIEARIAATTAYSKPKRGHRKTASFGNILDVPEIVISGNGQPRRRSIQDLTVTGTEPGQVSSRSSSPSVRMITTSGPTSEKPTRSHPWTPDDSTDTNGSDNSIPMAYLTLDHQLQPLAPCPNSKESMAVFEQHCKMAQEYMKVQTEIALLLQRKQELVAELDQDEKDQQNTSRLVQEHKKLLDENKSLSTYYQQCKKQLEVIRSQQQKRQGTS
In words: Inhibition of TAK1 in human HeLa cells lysate at 50 uM pre incubated for 15 mins followed by ATP acyl phosphate probe addition and measured after 10 mins by LC-MS/MS analysis relative to control. The settings on record: time 25.0 min.

Assay [9] deals with Microtubule-associated serine/threonine-protein kinase 3 (Homo sapiens, UniProt O60307). Nature of the assay: Inhibition of MAST3 in human HeLa cells lysate at 50 uM pre incubated for 15 mins followed by ATP acyl phosphate probe addition and measured after 10 mins by LC-MS/MS analysis relative to control. The conditions noted are these: time 25.0 min.
In assay [10] the target is DNA-dependent protein kinase catalytic subunit (Homo sapiens, UniProt P78527). Nature of the assay: Inhibition of PRKDC in human HeLa cells lysate at 2 uM pre incubated for 15 mins followed by ATP acyl phosphate probe addition and measured after 10 mins by LC-MS/MS analysis relative to control. The settings on record: time 25.0 min.
In assay [11] the target is Interferon-induced, double-stranded RNA-activated protein kinase (Homo sapiens, UniProt P19525). In words: Inhibition of PKR in human HeLa cells lysate at 2 uM pre incubated for 15 mins followed by ATP acyl phosphate probe addition and measured after 10 mins by LC-MS/MS analysis relative to control. The conditions noted are these: time 25.0 min.
Chain of Interferon-induced, double-stranded RNA-activated protein kinase (P19525 whole entry): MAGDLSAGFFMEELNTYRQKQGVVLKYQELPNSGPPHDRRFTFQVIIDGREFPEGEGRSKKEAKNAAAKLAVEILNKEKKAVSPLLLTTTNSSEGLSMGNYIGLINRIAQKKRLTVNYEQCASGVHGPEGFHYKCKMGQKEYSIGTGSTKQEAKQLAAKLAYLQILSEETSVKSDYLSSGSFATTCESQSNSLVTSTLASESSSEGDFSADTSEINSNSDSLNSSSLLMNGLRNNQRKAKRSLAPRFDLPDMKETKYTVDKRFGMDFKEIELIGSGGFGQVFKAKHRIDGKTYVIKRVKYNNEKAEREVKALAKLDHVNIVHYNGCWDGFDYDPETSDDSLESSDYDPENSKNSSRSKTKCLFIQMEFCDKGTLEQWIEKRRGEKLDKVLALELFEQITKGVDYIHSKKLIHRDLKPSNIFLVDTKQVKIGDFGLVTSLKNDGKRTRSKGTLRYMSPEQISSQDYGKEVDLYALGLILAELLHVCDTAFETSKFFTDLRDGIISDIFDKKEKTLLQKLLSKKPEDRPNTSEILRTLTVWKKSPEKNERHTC
Assay [12] deals with Mitogen-activated protein kinase kinase kinase 4 (Homo sapiens, UniProt Q9Y6R4). In words: Inhibition of MAP3K4 in human HeLa cells lysate at 2 uM pre incubated for 15 mins followed by ATP acyl phosphate probe addition and measured after 10 mins by LC-MS/MS analysis relative to control. The conditions noted are these: time 25.0 min.

Chain of RPS6KA1/RPS6KA2/RPS6KA3 (P51812 whole entry, looked up): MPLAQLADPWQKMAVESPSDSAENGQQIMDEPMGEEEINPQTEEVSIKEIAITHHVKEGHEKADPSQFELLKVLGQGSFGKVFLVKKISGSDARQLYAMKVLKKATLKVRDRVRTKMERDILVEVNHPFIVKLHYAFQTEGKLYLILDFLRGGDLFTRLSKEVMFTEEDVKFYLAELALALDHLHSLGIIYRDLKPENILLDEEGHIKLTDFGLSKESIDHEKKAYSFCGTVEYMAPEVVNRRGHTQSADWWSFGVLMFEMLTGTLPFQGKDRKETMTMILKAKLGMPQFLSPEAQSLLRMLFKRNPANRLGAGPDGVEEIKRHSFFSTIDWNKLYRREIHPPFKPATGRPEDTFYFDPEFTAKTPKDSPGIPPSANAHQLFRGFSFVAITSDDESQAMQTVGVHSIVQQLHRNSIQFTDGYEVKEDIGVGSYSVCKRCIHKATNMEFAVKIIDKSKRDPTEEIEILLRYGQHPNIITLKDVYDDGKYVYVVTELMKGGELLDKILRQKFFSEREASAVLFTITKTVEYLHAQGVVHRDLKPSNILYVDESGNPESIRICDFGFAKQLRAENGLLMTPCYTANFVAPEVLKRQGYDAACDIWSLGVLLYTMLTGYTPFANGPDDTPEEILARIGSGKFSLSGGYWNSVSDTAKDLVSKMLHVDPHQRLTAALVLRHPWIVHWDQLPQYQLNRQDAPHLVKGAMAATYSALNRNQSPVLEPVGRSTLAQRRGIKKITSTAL
Chain of RPS6KA1/RPS6KA2/RPS6KA3 (Q15349 whole entry, looked up): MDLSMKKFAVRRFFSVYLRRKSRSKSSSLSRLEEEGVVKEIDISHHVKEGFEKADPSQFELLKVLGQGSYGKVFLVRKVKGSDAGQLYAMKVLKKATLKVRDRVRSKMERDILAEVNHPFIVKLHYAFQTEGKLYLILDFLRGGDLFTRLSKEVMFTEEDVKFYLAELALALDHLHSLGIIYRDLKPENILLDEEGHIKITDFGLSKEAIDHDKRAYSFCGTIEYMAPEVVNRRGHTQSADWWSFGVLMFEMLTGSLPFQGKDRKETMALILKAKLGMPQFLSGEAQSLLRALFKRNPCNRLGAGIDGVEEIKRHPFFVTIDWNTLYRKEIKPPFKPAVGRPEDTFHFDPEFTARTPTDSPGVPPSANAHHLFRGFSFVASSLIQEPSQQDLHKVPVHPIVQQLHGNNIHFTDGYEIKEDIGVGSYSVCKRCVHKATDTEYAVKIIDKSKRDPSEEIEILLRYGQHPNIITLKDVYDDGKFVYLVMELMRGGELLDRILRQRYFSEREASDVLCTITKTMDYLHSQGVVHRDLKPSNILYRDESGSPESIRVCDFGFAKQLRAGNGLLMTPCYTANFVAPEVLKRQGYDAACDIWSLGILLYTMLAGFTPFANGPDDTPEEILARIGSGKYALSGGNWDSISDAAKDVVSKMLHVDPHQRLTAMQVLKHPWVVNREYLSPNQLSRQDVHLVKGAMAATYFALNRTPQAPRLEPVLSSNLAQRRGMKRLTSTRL
Chain of RPS6KA1/RPS6KA2/RPS6KA3 (Q15418 whole entry, looked up): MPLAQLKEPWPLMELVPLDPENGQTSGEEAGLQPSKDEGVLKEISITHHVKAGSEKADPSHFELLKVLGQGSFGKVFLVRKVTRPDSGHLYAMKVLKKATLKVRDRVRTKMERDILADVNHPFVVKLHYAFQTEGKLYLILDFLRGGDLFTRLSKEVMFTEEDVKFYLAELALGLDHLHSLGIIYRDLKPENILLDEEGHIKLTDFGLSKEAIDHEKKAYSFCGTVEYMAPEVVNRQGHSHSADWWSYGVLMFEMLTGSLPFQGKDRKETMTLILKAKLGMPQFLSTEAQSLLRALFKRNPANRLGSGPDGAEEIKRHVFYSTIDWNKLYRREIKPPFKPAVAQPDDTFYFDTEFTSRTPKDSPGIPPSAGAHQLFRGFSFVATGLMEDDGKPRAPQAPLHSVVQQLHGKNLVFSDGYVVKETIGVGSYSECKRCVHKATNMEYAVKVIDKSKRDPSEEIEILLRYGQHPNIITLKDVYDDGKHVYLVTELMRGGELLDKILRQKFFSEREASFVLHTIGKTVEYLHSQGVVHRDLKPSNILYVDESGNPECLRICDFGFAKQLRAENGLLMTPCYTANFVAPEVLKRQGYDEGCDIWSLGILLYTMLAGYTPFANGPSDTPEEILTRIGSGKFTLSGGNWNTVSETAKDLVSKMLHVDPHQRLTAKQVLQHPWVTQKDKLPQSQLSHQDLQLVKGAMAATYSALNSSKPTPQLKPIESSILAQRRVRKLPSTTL
Chain of Ribosomal protein S6 kinase alpha-5 (O75582 whole entry, looked up, the tested form may be a part, canonical isoform): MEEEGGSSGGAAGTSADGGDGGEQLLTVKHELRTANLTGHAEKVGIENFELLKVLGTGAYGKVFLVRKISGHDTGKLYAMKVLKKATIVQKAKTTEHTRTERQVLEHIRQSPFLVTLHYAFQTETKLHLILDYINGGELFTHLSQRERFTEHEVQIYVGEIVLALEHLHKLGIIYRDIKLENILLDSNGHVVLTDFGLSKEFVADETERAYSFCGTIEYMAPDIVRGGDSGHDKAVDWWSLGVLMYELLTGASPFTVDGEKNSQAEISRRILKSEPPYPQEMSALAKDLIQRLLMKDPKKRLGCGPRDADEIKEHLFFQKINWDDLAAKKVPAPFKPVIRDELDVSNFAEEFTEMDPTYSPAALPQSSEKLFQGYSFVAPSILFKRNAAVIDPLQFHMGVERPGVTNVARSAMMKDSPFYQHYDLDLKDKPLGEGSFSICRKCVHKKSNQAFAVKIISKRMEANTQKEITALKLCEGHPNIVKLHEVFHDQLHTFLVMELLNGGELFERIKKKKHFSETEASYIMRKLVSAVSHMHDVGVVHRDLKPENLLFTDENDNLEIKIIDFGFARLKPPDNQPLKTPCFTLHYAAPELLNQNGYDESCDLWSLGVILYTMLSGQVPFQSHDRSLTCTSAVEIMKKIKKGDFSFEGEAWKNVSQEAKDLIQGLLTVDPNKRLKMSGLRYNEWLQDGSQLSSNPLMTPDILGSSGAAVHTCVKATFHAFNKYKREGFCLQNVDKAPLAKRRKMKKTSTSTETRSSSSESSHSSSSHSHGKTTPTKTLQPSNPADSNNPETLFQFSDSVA
Chain of Calcium/calmodulin-dependent protein kinase type 1D (Q8IU85 whole entry, the tested form may be a part): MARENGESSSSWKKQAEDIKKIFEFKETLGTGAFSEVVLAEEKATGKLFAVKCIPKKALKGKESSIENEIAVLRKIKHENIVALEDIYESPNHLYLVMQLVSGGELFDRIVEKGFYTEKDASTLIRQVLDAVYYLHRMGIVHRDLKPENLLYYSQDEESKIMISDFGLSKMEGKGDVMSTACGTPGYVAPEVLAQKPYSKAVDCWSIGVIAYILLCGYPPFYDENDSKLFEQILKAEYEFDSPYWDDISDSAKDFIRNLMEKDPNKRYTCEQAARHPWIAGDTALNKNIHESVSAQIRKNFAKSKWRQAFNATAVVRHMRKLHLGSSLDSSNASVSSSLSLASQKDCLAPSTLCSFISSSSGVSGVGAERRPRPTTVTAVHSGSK
Chain of Glycogen synthase kinase-3 beta (P49841 whole entry, looked up, canonical isoform): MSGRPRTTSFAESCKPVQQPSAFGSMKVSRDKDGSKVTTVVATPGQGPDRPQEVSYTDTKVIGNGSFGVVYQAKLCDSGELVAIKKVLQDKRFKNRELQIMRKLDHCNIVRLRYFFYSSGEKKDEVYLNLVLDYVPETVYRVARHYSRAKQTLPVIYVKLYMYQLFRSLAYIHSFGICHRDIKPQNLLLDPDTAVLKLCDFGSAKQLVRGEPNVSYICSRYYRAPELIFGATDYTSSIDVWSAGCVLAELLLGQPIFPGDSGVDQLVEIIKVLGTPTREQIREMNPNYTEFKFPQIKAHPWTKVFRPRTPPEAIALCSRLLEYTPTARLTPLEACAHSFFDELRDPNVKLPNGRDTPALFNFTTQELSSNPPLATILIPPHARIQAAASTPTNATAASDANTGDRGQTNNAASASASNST

With `CCOc1cc(N2CCC(O)CC2)ccc1Nc1ncc2c(n1)N(C)c1ccccc1C(=O)N2C`, the pIC50 in assay [1], in [2], in [3] and in assay [4] was under 4.30 in each case. Further, the inhibition in [5] is -7.3%; in assay [6] it was 18.5%; in [7] it was 9.4%; in assay [8] it was 15.7%; in [9], -5.8%; in [10], 0.6%. Also, the inhibition is -2.6% in [11] and -8.8% in assay [12].
